Glyco luc inh: increase of ERlucT glycosylation luciferase signal, primary screen, N-linked glycosylation inhibitor project, D54 ERlucT cells, luminescence, set 2. 360,000 compounds, 0.23% hits. D54 ERlucT glycosylation luciferase reporter, 24 h; percent of 100 nM tunicamycin response. reporter increase, % at 12.5 µM;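 active means mean luciferase reporter signal, scaled so untreated is 0 and the glycosylation-blocking control 100, at or above a set limit in every replicate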;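 further: luciferase carries N-glycosylation sites so blocking glycosylation raises the light; 0% = median of neutral control wells and 100% = median of 100 nM tunicamycin wells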
ALR inh: inhibitors of human ALR sulfhydryl oxidase, primary screen, biochemical, H2O2 detection, HRP-luminol luminescence, single point | 290,000 compounds, 3.8% hits | inhibition, % (no concentration beside the values) | purified ALR, DTT oxidation;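 active means mean replicate inhibition above about 79%, with every replicate also reaching it, limit read from the data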
Target sequence (P55789 whole entry, looked up): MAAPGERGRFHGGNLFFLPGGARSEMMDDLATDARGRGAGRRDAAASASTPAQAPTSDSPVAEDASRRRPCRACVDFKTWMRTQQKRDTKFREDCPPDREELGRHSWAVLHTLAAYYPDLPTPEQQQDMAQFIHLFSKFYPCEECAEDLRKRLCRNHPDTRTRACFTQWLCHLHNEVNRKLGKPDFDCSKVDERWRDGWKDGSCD
T cell HTS: modulators of CD8 T cell-vesicle binding, primary screen, mouse 2C CD8+ T cells, flow cytometry; 2C CD8+ T cell-vesicle binding; hits give low values; response (vesicle binding), % at 7 µM; 330,000 compounds, 0.068% hits; AID 2052, 2009;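 active means response, share of CD8 T cells binding vesicles, and their 90th percentile fluorescence all below set limits, cut at about 80% in these data, passing the limit was not always enough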;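 further: values below 100% mean blocked vesicle binding to the CD8+ T cells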
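Assay system – 2C mouse CD8+ T cells · Also added – QL9-loaded Drosophila micro-vesicles · Timing – Cell–vesicle co-incubation 1.5 h at 37 °C, staining 20 min on ice · Signal – flow cytometry of vesicle-bound cells · Measure – percent CD8+ FL2 mean versus row control · Controls – Peptide-free naked vesicles (low) and QL9 vesicles with 0.7% DMSO vehicle (high)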
* = called active by the depositor; i = inactive; ? = inconclusive; · = no result shown. The full list was thinned out, with hits kept by preference.

SMILES | Glyco luc inh | ALR inh | T cell HTS
COc1ccc(NC(=O)COc2ccccc2C)cc1S(=O)(=O)N1CCCCC1 | -3 | -14 | 374
CCc1ccc(NC(=O)COC(=O)CCc2nc3cc(S(=O)(=O)N(CC)CC)ccc3n2C)cc1 | 11 | 99* | 325
Nc1c(C(=O)NCC2CCCO2)sc2nc3c(c(-c4ccco4)c12)CC/C3=C\c1ccco1 (stereo not drawn) | -3 | · | ·
CCNC(=O)N(C)C[C@H]1N[C@@](C)(C(=O)OC)[C@H]2C(=O)N(Cc3ccccc3)C(=O)[C@@H]12 | -1 | · | 0
COc1ccc(OC)c(C(=O)NC(CC(N)=O)c2ccc(N3CCC(Cc4ccccc4)CC3)c([N+](=O)[O-])c2)c1 (stereo not drawn) | 1 | -3 | 349
Nc1c(Cl)ncnc1N/N=C/c1cccc(O)c1 | 3 | 97* | 353
CCc1ccc(C)c(OC(=O)c2cncc(Br)c2)c1 | 0 | 22 | 270
Cc1ccsc1/C=C(\C(=O)c1ccc(OC(C)C)cc1)c1nc2ccccc2o1 | 1 | -10 | 207
CCc1nn(CC(=O)NCCCc2ccccc2)c(=O)c2cc3cc(F)ccc3n12 | 1 | -1 | 154
CC(=O)Nc1ccc(S(=O)(=O)N2CCC(c3nc4c(nnn4Cc4ccccc4Cl)c(=O)[nH]3)CC2)cc1 | 1 | 3 | 162
Oc1cccc(/C=N/Nc2ncnc3c2ncn3Cc2ccccc2)c1 | 0 | 71 | 333
O=C(NCC1CCCO1)c1ccc(COc2ccccc2Br)cc1 (stereo not drawn) | 0 | -2 | 428
CC1=C(C(=O)NC2CCCc3c2cnn3-c2ccc(F)cc2F)OCCO1 (stereo not drawn) | 0 | 89* | 193
COc1ccc(/C=N/NC(=O)c2ccccc2O)cc1Cn1cc(Cl)cn1 | 3 | 80* | 183
CC(C)Cc1ccc(CN2CCCC(NC(=O)CCn3cnnn3)C2)cc1 (stereo not drawn) | -1 | -6 | 608
CCN(CC1CCCO1)C(=O)CCc1nnc(CCc2ccc(OC)cc2)o1 (stereo not drawn) | 1 | 2 | 267
Cc1ccc(S(=O)(=O)N2C[C@H]3C(=O)C[C@@H](c4ccccc4)N(S(=O)(=O)c4ccc(C)cc4)[C@H]3C[C@H]2c2ccc(Cl)cc2)cc1 | -9 | · | ·
C=C(C)C(=O)OCC(C)C | 4 | -3 | 497
COC(=O)c1ccc(NC(=O)CSc2nc3ccccc3c(=O)[nH]2)cc1 | -3 | -22 | 234
Cc1ccc(S(=O)(=O)NC(=O)Nc2ccc(N(C)C)cc2)cc1 | -16 | 86* | 526
Cc1cc(C(=O)Nc2cccc(C)c2C)c2ccccc2n1 | 3 | -7 | 371
COC(=O)[C@@H](Cc1c[nH]c2ccccc12)NC(=O)CNC(=O)c1ccccc1OC | 1 | 2 | 408
CCN(CCCNC(=O)COc1cc(=O)n(CC)c2ccccc12)c1ccccc1 | 10 | 99* | 212
CN1CCN(CCCN2c3ccccc3Sc3ccc(S(=O)(=O)N(C)C)cc32)CC1 | -1 | 96* | 611
CC(=O)NC1C(=O)N=C(SCC(=O)Nc2ccc(C(F)(F)F)cc2Cl)NC1=O (stereo not drawn) | 0 | 98* | 192
SMILES | Glyco luc inh | ALR inh | T cell HTS
CCSc1nc2nccnc2c(=O)[nH]1 | 1 | · | ·
COc1cccc(NC(=O)CN(C)C(=O)CC2CCCCC2)c1 | 0 | · | ·
Cc1ccc(NC2CCCN(C(=O)c3ccc4[nH]ccc4c3)C2)cc1C (stereo not drawn) | 1 | 88* | 188
O=C(CSc1ccc(F)cc1)N1CCN(S(=O)(=O)c2ccccc2)CC1 | -2 | · | 598
NC(=O)C1CCN(C(=O)CSc2nc(O)cc(=O)[nH]2)CC1 | 0 | 3 | 240
CN(CC(=O)Nc1cccc(F)c1)CC(=O)Nc1cccc(S(N)(=O)=O)c1 | 0 | -14 | 100
C=CCN(CC=C)Cc1cc(=O)n2c(-c3ccccc3)csc2n1 | -2 | 9 | 187
Cc1ccc(-c2nc(NCCCO)c3ccccc3n2)cc1 | 3 | 98* | 204
O=S(=O)(Nc1ccc(O)c(Sc2nc3ccccc3s2)c1)c1ccc(F)cc1 | -3 | ? | 189
CN(C)CCNc1ccc(CO)c2sc3ccc(O)cc3c(=O)c12 | -7 | · | ·
O=C(O)c1cccc(Cn2c(Cl)c(/C=N/Nc3ccccc3)sc2=O)c1 | 1 | 100* | 316
Cc1nnc(SCC(=O)NC(C)(C)C)n1NCc1ccc(Cl)cc1 | -2 | · | 197
COc1cc(C)cc(C(=O)C=Cc2ccccc2)c1O | 31* | · | ·
COC(=O)NCC(c1ccco1)N1CCN(c2ccccc2)CC1 (stereo not drawn) | -1 | 96* | 447
O=C(NCC1CCCO1)c1cn(Cc2ccccc2)nc1-c1ccc(Cl)cc1 (stereo not drawn) | -4 | · | 175
CC(=O)CC(=O)Nc1ccn(-c2ccccc2)n1 | 1 | 82* | 323
CCOCCc1nnc(NC(=O)C2CC(=O)N(CCc3ccc(F)cc3)C2)s1 (stereo not drawn) | 2 | 0 | 176
O=C(C1=C[C@@H](C2CCCCC2)C[C@@H](OCc2ccc(CO)cc2)O1)N1CCN(Cc2ccccc2)CC1 | -6 | -4 | 195
COCCSc1ccccc1C(=O)N1CCN(c2ccccc2)CC1 | 1 | 87* | 763
Nc1ccccc1SCc1cn2ccccc2n1 | -10 | 24 | 199
COc1cccc(C2c3[nH]c4ccccc4c3C[C@H]3C(=O)N(c4ccccc4C(=O)N4CCCC4C(=O)O)C(=O)N23)c1 (stereo partly drawn) | 2 | 97* | 231
C/C(=N/NC(=O)CNC(=O)c1cccnc1)c1ccccc1 | 2 | -3 | 222
CC(C)CN1C(=O)/C(=C/c2cccs2)NC1=S | -2 | 99* | 795
CCc1c(O)nc(SCC(=O)Nc2cc(C)on2)n(-c2ccccc2)c1=O | 2 | 97* | 292
COc1ccc(N(CC(=O)N/N=C(\C)c2ccc(OC)c(OC)c2)S(=O)(=O)c2ccccc2)cc1 | -4 | -2 | 176
SMILES | Glyco luc inh | ALR inh | T cell HTS
O=C(NC1CCCCC1)c1ccc2snnc2c1 | 1 | 1 | 183
CCC(C)NC(=O)c1ccccc1NC(=O)c1ccc(CSc2ccc(C)cc2)cc1 (stereo not drawn) | -2 | 99* | 136
COc1ccc(N2CCN(C(CNC(=O)c3ccc4c(c3)OCO4)c3cccnc3)CC2)cc1 (stereo not drawn) | 1 | 97* | 144
Cc1ccccc1-c1csc(N)n1 | 3 | · | ·
CS(=O)(=O)Nc1ccc2c(c1)C(=O)OC2 | 2 | -21 | 233
O=C(NC1CCCN(Cc2ccc(Cl)cc2)C1)c1ccccc1-c1ncc[nH]1 (stereo not drawn) | -3 | · | ·
COCCC(=O)N1CCOCC1c1cc(C(=O)Nc2ccccc2)no1 (stereo not drawn) | 1 | · | ·
COc1ccc(Nc2n[nH]c(N)c2C(N)=O)cc1 | 0 | 99* | 358
O=C(CSC1=NC(=O)C(c2ccccc2)C(=O)N1)Nc1ccccc1Cl (stereo not drawn) | 1 | 99* | 366
Cc1noc(C)c1C(=O)N1CCC1(C)C(=O)NS(=O)(=O)c1cccs1 (stereo not drawn) | -1 | · | ·
Oc1ccccc1Nc1nc(NCC2CCCO2)c2ccccc2n1 (stereo not drawn) | -3 | 99* | 306
O=C(CSc1nnc(-c2ccncc2)n1CC1CCCO1)Nc1ccccc1Cl (stereo not drawn) | 1 | 7 | i
CCN(CC(=O)Nc1ccccc1C(F)(F)F)C(=O)c1oc2ccc(OC)cc2c1C | -2 | -2 | 319

Assay outcomes (PubChem BioAssay)
